Only some compounds are listed: those with a hit (about 2.2% of all), similar ones and a draw of the others.
Mdm2 ligase inh – blocks human Mdm2 ubiquitin ligase activity | AID 1230 | signal enhancement, % at 5 µM | cell-based MDM2 ubiquitination luciferase reporter, 2 h; 0 = plate control, 100 = twice control, blank-subtracted | 0.11% of 210,000 active;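 active = signal enhancement of 30% or more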;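 also: luminescence tracks abundance of the self-degrading MDM2-luciferase fusion protein; higher signal means inhibition of MDM2 E3 ligase activity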
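Timing – 2 h compound exposure at 37 °C · Assay system – mammalian cells stably expressing self-ubiquitinating, self-degrading MDM2 E3–luciferase fusion · Amount – 2000 cells seeded into each well · Measure – % luminescence enhancement versus blank-corrected plate control mean · Measured by – SteadyLite luminescence, 15 min reagent step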
Wee1 stabilizer – blocks degradation of human Wee1 kinase; P30291; reporter increase, % at 5 µM; HeLa Luc-Wee1K328M stability, luciferase luminescence; 100% = proteasome inhibitor MG132 effect; AID 1321; 1.2% of 220,000 active;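 active = activation above the mean of all tested compounds plus 3 SD, set per screening run, cut at about 8.8% in these data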;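 also: cells exposed to compound for 20 h before luminescence read; 0% = DMSO alone and 100% = MG132 at 30 µM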
Target sequence (P30291 whole entry K328M): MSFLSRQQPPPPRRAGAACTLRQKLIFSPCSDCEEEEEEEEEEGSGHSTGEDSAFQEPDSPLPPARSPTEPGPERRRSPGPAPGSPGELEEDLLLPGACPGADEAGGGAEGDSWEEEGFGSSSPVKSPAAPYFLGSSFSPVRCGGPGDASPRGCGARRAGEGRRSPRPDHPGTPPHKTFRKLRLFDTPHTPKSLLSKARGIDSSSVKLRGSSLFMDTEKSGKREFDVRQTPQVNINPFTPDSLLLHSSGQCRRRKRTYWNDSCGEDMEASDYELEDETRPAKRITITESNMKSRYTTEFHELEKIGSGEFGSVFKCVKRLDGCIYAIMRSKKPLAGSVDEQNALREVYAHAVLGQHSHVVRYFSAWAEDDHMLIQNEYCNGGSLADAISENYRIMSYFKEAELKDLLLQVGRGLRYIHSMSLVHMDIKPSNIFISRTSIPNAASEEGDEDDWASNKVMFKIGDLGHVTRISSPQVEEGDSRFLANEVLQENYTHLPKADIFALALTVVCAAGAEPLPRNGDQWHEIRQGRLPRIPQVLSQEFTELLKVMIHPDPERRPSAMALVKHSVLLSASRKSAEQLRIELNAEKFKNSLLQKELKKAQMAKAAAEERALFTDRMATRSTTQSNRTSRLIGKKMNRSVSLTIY
Ins promoter up – MIN6 insulin promoter up-regulation | MIN6 insulin promoter-GFP reporter, high-content imaging; hits give high values | z-score at 5 µM | 0.3% of 190,000 active;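 active = z-score above 3 at 5 µM with at least 500 cells counted in the well; inconclusive = wells under 500 cells, flagged as cytotoxic or low count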
INS promoter inh – TRM-6 insulin promoter activity inhibition. TRM-6 cells, insulin promoter-eGFP reporter, imaging; reporter expression induced with tamoxifen. inhibition, % at 2 µM. 0.9% of 130,000 active;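 active = inhibition above the mean plus 3 SD, with well images judged a real hit on visual review, cut at about 60% in these data, passing the limit was not always enough; inconclusive = inhibition over the cutoff but images rejected on review; inactive = inhibition not above the cutoff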
RBBP9 inh – inhibitors of human serine hydrolase RBBP9. O75884. recombinant RBBP9, FP-Rh probe fluorescence polarization. inhibition, % at 7.94 µM. 0.2% of 220,000 active;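 active = inhibition above the campaign mean of all tested compounds plus 3 SD, cut at about 14% in these data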;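 also: plate controls were DMSO wells with RBBP9 for no effect and wells lacking RBBP9 protein for full effect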
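Controls: DMSO-treated enzyme wells and wells lacking RBBP9 | Material: RBBP9 protein | Technique: Fluorescence polarization | Replication: Single well per compound, no replicates | Buffer or medium: Tris-NaCl-Pluronic buffer, pH 8.0 | Timing: 30 min compound preincubation, 45 min probe labeling, 25 °C | Read-out basis: Percent inhibition from mP, scaled between DMSO and no-protein wells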
Hsp70 act – Hsp70 transcriptional activation, primary screen; 0.04% of 200,000 active; HeLa Hsp70 promoter luciferase reporter, luminescence; scaled: vehicle 0, proteasome-inhibitor control 100%; activation, % at 10 µM;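 active = activation above the mean across all tested compounds plus 3 SD, cutoff set per campaign, cut at about 5.5% in these data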;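 also: 100% = MG132 at 30 µM as the positive control and 0% = DMSO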
Numbers without * were called inactive; i = inactive; ? = inconclusive; · = no result given; ! = repeats disagree.

SMILES	Mdm2 ligase inh	Wee1 stabilizer	Ins promoter up	INS promoter inh	RBBP9 inh	Hsp70 act
NC(=O)CSC1=Nc2ccccc2C2=NC(c3ccccc3)C(=O)N12 (stereo not given)	-7	-2	0.05	79*	4	0
COc1ccc(CCNC(=O)c2cc(-c3cc(Cl)ccc3O)n[nH]2)cc1OC	-4	-3	-1.2	·	-11	·
COc1ccc(C(=O)Nc2ccc(NC(=O)c3cnccn3)cn2)cc1	-28	-2	·	17	2	0
CC1=NN(c2nc(-c3ccc(C)cc3)cs2)C(=O)C1N=Nc1ccc2ccccc2c1 (stereo not given)	-11	-1	-0.33	13	1	0
CC(NC(=S)Nc1ccccc1Cl)C(c1ccccc1)N1CCOCC1 (stereo not given)	-14	9.2*	-0.3	-14	1	0
CCC(=O)Nc1nnc(C(C)(C)C)s1	-18	0	-0.16	-11	-9	0
CCn1c2ccccc2c2cc(NC(=O)c3ccccc3[N+](=O)[O-])ccc21	-10	-1	·	·	-6	0
O=C(NC1CCCCCCC1)c1ccccc1O	-14	-1	-0.42	·	4	0
COc1ccccc1NC(=S)NC(=O)c1ccc(-c2ccc(Cl)cc2)o1	-4	14*	0.04	-32	-6	0
CC(=O)Nc1ccc2nc(NC(=O)c3ccc([N+](=O)[O-])s3)sc2c1	-7	0	-0.59	·	-7	·
COc1ccccc1/C=C/C(=C1/C(=O)N(c2ccccc2)N=C1C)c1ccc(C)cc1	6	1	-0.02	71*	-3	0
COc1ccc(NC(=O)Nc2ccccc2F)cc1	-49	6	0.4	16	-4	0
O=C(Cn1c(-c2cscn2)nc2ccccc21)Nc1cc(F)ccc1F	-10	-1	-0.2	28	-5	0
Cc1ccc(NC(=O)Nc2cccs2)c(Cl)c1	-11	2	0.22	38	-3	0
CC(=O)c1cccc(NC(=O)Cn2nc(-c3ccccc3Cl)ccc2=O)c1	-15	11*	1.3	·	-13	0
CCC(=O)c1c(NC(CC)CO)cc(C)oc1=O (stereo not given)	-2	-3	0.53	59	-6	1
Cc1ccc(OCC(=O)Nc2ccc3c(c2)nc(CCN2CCN(C)CC2)n3C)cc1	-18	2	-0.32	·	-5	·
CCCC(=O)Nc1sc2c(c1C(=O)OCC)CC(C)(C)OC2	-7	-1	·	75*	-1	0
CC(=O)Nc1ccc(NC(=O)CCCCCN2C(=O)c3ccccc3C2=O)cc1	-10	0	·	-14	-2	0
O=C(Nc1cccs1)Nc1ccc(F)cc1F	6	9.0*	-0.19	63	-5	0
Cc1cccc(N2CC(C(=O)OCc3ccc([N+](=O)[O-])cc3)CC2=O)c1 (stereo not given)	-21	-1	0.62	·	1	1
C/C(CC(=O)NC(C)(C)C)=N\NC(=O)COc1ccc(C)cc1Br	10	9.5*	0.19	6	-4	-1
COc1ccc(/C=N/Nc2nc3ccccc3s2)cc1O	·	7	-0.78	·	1	0
CN(C)c1ccc(S(=O)(=O)c2ccc(Cl)cc2)cc1	-7	-1	0.3	74*	-1	0
O=C(Nc1nnc(-c2ccc(Cl)cc2)o1)Nc1ccccc1F	·	13*	-0.34	·	-3	·
SMILES	Mdm2 ligase inh	Wee1 stabilizer	Ins promoter up	INS promoter inh	RBBP9 inh	Hsp70 act
COc1ccc(-n2c(C)cc(/C=C3\SC(=S)NC3=O)c2C)cc1	12	4	·	·	-2	0
O=C(CSc1ccc2c(c1)OCCO2)Nc1ccc(Cl)cn1	-1	11*	0.22	-30	-3	0
O=C(Nc1ccsc1C(=O)NC1CC1)c1ccccc1	-4	-1	0.07	85*	4	0
CSCC[C@H](NC(=O)COc1ccc(Cl)cc1)c1nc2ccccc2[nH]1	1	-1	0.01	14	5	-1
COC(=O)c1c(NC(=O)c2ccccc2)sc2c1CC(C)(C)OC2	-1	9.4*	-0.32	-3	-11	0
O=C(O)c1nn(-c2ccc(Cl)cc2)ccc1=O	-5	2	0.37	-50	-6	1
CCCCC(=O)Nc1ccccc1Oc1ccccc1	-10	6	-0.29	·	-5	0
COc1ccc(-c2cc(C(F)(F)F)n3nc(C(=O)NCCCN4CCOCC4)cc3n2)cc1	9	10*	0.13	·	-3	0
Cc1ccc2c(c1)nnn2C1CCN(C(=O)NCc2ccccc2)CC1	-20	5	0.12	25	3	0
CC(C)c1cc(C(N)=O)c(NC(=O)C2CCC2)s1	-9	1	·	81*	-7	0
Cc1ccc2nc(-c3ccccc3O)c(Nc3ccc4c(c3)OCCO4)n2c1	-16	-1	0.35	67*	-4	0
O=C(/C=C/c1cccs1)N1CCc2ccccc21	-54	1	-0.1	17	-9	0
CCN1C(=O)N/C(=C/c2ccc(C)o2)C1=O	0	4	0.25	·	-2	0
CCn1c(CNc2ccc(F)cc2)nnc1SCC(=O)Nc1ccc(OC)cc1	4	0	·	-300	-7	0
O=C1c2ccccc2C(=O)C1c1ccnc2ccccc12	-74	11*	·	-488	-6	1
COC(=O)c1ccc(NC(=S)NNC(=O)c2ccccc2)cc1	12	-2	-0.25	·	-4	0
COCCNC(=O)CSc1nc(-c2ccccc2)cs1	-19	3	0.27	33	-5	0
CC(=O)Nc1ccc(Br)cc1C(=O)C(=O)O	-19	3	0.3	·	5	0
CCOC(=O)COc1cc(N)c(Cl)cc1Cl	8	13*	0.09	53	8	0
COc1ccc(Cc2nc(-c3cccs3)no2)cc1	-67	8.9*	0.05	42	0	0
CCOC(=O)c1ccc[n+](CC(=O)Nc2cc(C(F)(F)F)ccc2Cl)c1	1	2	0.21	·	-5	0
CCCn1nnc(NC(=O)c2ccc(Br)cc2)n1	-9	7	1.5	79*	-6	0
COCCNC(=O)NC(=O)CSc1nc(C)c(C)c(C)n1	-3	-1	-0.01	-17	0	-1
c1nc(NC2CCCCCC2)c2[nH]cnc2n1	-24	-3	0.49	70*	-9	0
CNS(=O)(=O)c1cccc(C(=O)OCC(=O)Nc2ccc(Cl)cc2F)c1	-5	9.8*	0.2	·	-3	·
